Results published in article PMC9394215 (Journal for Immunotherapy of Cancer, 2022).

Assays:
[1] = tested on: TNBC (MDA-MB-231) cell membrane preparations; experiment: Malachite green assay, ATP hydrolysis by TNBC cell membrane preparations; assay type: biochemical, human; details: increasing concentrations of ceritinib, 50 µM ATP
Method in brief: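 Crude membranes came from ~90% confluent MDA-MB-231 or Ma-Mel-65 cells. Cells were homogenised in Tris/EDTA/saccharose/PMSF buffer, pH 7.4, and centrifuged at 1000 g, then 48,000 g for 1 h at 4°C. Pellets were washed and stored at −80°C in 50 mM Tris-HCl, pH 7.4. ATP hydrolysis (50 µM ATP, HEPES/Ca/Mg pH 7.4) was run with increasing test compound concentrations for 15 min at 37°C. Phosphate was read by malachite green (600 nm); triplicates, n=3.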

[2] = ref 61 62; cited from earlier work
human PBMCs = experiment: HPLC assay of AMPase activity; assay type: cell-based; details: 1-100 µM ceritinib; 1 µM eAMP
Method in brief: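 PBMCs were isolated from buffy coats by density gradient. Cells (2×10^5) were pretreated with test compound (1, 10, 50, 100 µM) for 15 min at 37°C, then given 1 µM eATP (ATPase) or eAMP (AMPase) for 30 min at 37°C. Cells were removed and supernatants 10 kDa-filtered. Etheno-nucleotides were quantified by reversed-phase C8 HPLC (phosphate pH 6.0/methanol gradient; fluorescence 230/410 nm) against standards; singlets, n=2–3.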

NTPDase8 = target: T1, NTPDase8 (Homo sapiens, UniProt Q5MY95); experiment: Malachite green assay, NTPDase8 in COS-7 cell membranes; assay type: biochemical
T1 sequence (Q5MY95 1-495): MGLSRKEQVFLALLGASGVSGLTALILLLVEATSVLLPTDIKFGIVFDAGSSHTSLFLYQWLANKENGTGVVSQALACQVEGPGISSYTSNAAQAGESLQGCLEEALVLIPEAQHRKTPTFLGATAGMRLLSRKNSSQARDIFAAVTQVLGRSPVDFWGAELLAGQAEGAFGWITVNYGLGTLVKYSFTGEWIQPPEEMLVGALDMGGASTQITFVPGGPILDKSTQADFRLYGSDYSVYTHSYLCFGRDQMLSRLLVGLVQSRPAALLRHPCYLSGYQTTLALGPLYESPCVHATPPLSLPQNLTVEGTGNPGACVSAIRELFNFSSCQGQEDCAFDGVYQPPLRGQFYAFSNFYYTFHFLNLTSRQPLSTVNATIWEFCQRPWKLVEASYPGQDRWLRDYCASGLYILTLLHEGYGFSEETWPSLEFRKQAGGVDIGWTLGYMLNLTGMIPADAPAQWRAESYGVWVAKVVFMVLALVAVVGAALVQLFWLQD
Method in brief: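 Human NTPDase2, -3 or -8 was expressed in COS-7 membranes (ca. 100 ng protein, adjusted for 10–20% substrate conversion). Enzyme was preincubated 5 min at 37°C with test compound (50 µM single point, or 0.1–300 µM for curves). It was then incubated 15 min at 37°C with 100 µM ATP in HEPES/CaCl2/MgCl2, pH 7.4, ≤2% DMSO. Malachite green absorbance at 600 nm was corrected by a denatured-enzyme blank; n=3.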

human CD39 = target: T2, human CD39 (Homo sapiens, UniProt P49961); experiment: CE-UV; assay type: biochemical
T2 sequence (P49961 1-510): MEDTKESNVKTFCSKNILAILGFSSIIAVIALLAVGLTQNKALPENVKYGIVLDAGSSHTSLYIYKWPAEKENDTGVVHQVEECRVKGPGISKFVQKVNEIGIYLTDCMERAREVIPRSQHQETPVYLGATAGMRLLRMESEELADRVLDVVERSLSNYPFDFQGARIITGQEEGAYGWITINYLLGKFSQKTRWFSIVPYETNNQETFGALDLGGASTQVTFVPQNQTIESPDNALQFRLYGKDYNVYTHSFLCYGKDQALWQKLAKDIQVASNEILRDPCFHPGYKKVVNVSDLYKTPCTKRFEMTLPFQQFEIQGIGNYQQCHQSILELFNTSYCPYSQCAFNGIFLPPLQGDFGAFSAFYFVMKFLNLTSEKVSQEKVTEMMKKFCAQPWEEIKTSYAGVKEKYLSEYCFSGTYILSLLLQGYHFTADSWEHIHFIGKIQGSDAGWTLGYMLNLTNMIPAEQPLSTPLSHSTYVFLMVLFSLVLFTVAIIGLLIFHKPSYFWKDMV
Method in brief: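 Recombinant human CD39 (COS-7 membranes) was incubated with test compound (0.1–300 µM) and 100 µM ATP. Buffer: 10 mM HEPES, 2 mM CaCl2, 1 mM MgCl2, pH 7.4; 30 min at 37°C. Reactions were stopped by heating 10 min at 90°C. ATP, ADP and AMP were separated by capillary electrophoresis with UV detection.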

[3] = cited from earlier work
NPP3 = target: T3, NPP3 (Homo sapiens, UniProt O14638); experiment: NPP3 assay; assay type: biochemical
T3 sequence (O14638 31-875 limits assumed): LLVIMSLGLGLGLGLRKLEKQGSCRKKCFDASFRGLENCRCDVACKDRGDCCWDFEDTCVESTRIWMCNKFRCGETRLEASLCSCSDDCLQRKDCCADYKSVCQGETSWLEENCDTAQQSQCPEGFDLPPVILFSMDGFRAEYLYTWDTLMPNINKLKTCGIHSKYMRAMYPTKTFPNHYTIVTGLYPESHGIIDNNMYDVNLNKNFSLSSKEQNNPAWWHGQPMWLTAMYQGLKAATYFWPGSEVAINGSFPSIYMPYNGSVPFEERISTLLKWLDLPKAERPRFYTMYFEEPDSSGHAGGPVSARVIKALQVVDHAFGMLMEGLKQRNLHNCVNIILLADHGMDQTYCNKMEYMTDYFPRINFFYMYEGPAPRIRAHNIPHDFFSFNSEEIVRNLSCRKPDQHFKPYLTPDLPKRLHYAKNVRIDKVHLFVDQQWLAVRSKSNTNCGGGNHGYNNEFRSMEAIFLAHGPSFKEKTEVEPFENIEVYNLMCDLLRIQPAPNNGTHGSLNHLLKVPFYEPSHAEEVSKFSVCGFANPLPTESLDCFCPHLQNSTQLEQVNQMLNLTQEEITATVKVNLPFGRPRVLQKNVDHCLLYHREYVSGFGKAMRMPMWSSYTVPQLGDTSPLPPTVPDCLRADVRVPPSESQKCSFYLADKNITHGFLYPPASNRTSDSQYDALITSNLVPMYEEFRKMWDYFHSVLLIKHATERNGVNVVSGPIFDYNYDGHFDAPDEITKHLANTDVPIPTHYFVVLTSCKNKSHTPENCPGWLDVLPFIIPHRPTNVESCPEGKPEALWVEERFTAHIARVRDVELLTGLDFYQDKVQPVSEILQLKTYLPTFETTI
Method in brief: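 Purified soluble NPP3 (95 ng, Sf9-expressed) was incubated with 50 µM (final) test compound, 2% DMSO and 400 µM p-nitrophenyl thymidine 5'-monophosphate. Reactions were stopped with 1 M NaOH, and p-nitrophenolate was read at 400 nm.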

IC50 (NTPDase8): 20.3 ± 1.5 µM
IC50 (human CD39): 13.7 ± 0.6 µM
IC50 (NPP3): > 50 µM
inhibition at 50 µM (NPP3; read-out: % inhibition at 50 µM): 1%
Structure (SMILES): Cc1cc(Nc2ncc(Cl)c(Nc3ccccc3S(=O)(=O)C(C)C)n2)c(OC(C)C)cc1C1CCNCC1 [ceritinib, Ceritinib]
ATPase activity of cancer cell membranes [1]: decreased significantly
brain permeation [2]: some brain permeation
effect on hydrolysis of eAMP by PBMCs (human PBMCs): only a minor effect
pharmacokinetics in mice versus humans [3]: comparable pharmacokinetics
